Assay outcomes deposited in PubChem by Johns Hopkins Ion Channel Center.
TRPC4 block = blocks the mouse TRPC4 cation channel. HEK293 TRPC4beta/mu-opioid, DAMGO-evoked Fluo4 calcium flux; active compounds read low. 300,000 tested, 0.39% active. Q9QUQ5. B-score at 10 µM;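 active means B-score over 3 SD under the library average, no early fluorescence shift, positive overall ratio signal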
Target sequence (Q9QUQ5 whole entry, looked up): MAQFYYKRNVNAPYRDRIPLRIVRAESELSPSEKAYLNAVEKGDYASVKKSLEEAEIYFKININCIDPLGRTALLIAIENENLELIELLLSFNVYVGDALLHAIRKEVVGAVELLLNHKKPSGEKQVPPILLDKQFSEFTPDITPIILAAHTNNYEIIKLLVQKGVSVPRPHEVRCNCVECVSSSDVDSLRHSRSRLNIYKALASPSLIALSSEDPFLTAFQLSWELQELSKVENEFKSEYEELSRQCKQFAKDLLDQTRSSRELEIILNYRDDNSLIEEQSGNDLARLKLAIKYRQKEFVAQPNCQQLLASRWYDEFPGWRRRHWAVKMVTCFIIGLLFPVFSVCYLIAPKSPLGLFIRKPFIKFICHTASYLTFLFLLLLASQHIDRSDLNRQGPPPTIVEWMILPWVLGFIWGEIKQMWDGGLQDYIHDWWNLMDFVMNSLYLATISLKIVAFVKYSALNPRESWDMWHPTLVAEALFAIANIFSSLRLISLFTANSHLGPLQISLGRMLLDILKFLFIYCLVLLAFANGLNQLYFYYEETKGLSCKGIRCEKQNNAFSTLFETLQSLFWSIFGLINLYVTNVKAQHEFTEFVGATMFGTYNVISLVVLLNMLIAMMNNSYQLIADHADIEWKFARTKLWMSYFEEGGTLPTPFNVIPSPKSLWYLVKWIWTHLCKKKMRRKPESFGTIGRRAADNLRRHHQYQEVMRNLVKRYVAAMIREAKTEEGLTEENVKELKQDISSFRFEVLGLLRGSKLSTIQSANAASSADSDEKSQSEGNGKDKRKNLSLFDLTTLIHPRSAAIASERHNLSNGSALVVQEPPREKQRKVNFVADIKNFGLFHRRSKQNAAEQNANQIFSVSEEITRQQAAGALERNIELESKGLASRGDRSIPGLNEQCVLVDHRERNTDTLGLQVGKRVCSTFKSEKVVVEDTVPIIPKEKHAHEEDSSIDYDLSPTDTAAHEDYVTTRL
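test system = HEK293 cells with stable TRPC4beta plus mu-opioid receptor expression | detection = Fluo4 Ca2+ flux fluorescence | read-out = integrated fluorescence ratio relative to baseline, converted to per-well B score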
TRPC4 agonist = activators of mouse TRPC4 channel; HEK293 TRPC4beta/mu-opioid, Fluo4 calcium fluorescence; active compounds read high; B-score at 10 µM; 310,000 tested, 0.49% active;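 active means B-score above 5 SD of library B-scores, and initial fluorescence ratio not above library mean plus 5 SD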;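 further: positive B-score marks a calcium rise read as TRPC4 activation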
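Technique: kinetic Fluo4 calcium fluorescence; Test system: TRPC4beta and mu-opioid receptor HEK293 stable cells; Measure: B-scored integrated calcium fluorescence ratio; Benchmarks: low control buffer alone, high control maximal DAMGO; Schedule: 45 min room-temperature Fluo4 loading, 110 s read.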
TRPC6 activator = activates the mouse TRPC6 cation channel; Q61143; HEK293-TRPC6 membrane potential dye fluorescence; active compounds read high; B-score at 10 µM; 310,000 tested, 0.13% active;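 active means B-score of the integrated fluorescence ratio above library mean plus 3 SD, and starting fluorescence ratio within library mean plus 5 SD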;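 further: higher score means more depolarization so channel activation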
TRPC4 potent = allosterically enhances the mouse TRPC4 cation channel | AID 2227 | B-score at 10 µM | HEK293 TRPC4beta/mu-opioid, DAMGO EC20, Fluo-4 Ca2+ flux; active compounds read high | Q9QUQ5 | 310,000 tested, 0.42% active;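 active means B-score of calcium response area above 5 SD of library B-scores, with initial fluorescence ratio within 5 SD of library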;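 further: B-score of integrated fluorescence ratio over time as area under calcium response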
TRPC6 inh = mouse TRPC6 channel inhibition. 310,000 tested, 1.1% active. B-score at 10 µM. HEK293-TRPC6, membrane potential dye, ACh-evoked depolarization; active compounds read low;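 active means B-score under library mean minus 3 SD, initial fluorescence not abnormally high, positive integrated signal ratio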;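 further: B-score derived from integrated fluorescence ratio over the kinetic read; more negative B-score means stronger inhibition of depolarization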
Active calls of the source: *; i = inactive; · = no result shown. Hits are enriched below; roughly 2.3% of the tested compounds scored in any of these assays.

SMILES	TRPC4 block	TRPC4 agonist	TRPC6 activator	TRPC4 potent	TRPC6 inh
CCCCCCc1cc2cc(-c3nnc(-c4ccccc4O)o3)c(=O)oc2cc1O	i	i	i	25*	i
Oc1ccc(C(c2nnnn2CCc2ccccc2)N2CCN(c3nc4ccccc4s3)CC2)cc1 (stereo not given)	i	77*	i	i	i
N#Cc1c(NC(=O)C2CC=CCC2C(=O)O)sc2c1CCCCCC2 (stereo not given)	i	i	i	i	i
C=CCn1c(=N)c(C(=O)NCCCOC)cc2c(=O)n3ccccc3nc21	i	i	i	i	i
COC(=O)c1sccc1NC(=S)N1CCN(C)CC1	i	50*	i	i	i
COCCn1c(SCC(=O)c2ccccc2)nc2ccccc2c1=O	-7*	i	i	i	i
O=C(NCc1ccc(Cl)cc1)c1cccc2c1C(=O)N(CC1CCCO1)C2 (stereo not given)	i	i	i	i	i
CCn1nccc1C(=O)Nc1cc(Cl)cc(Cl)c1	-5*	i	i	i	i
COc1ccc(SC[C@H](Cc2ccccc2)N2CCN(C)CCC2=O)cc1	-8*	i	i	i	i
OC(CN1CCN(Cc2ccc3c(c2)OCO3)CC1)c1c[nH]c2ccccc12 (stereo not given)	i	i	i	i	i
COc1ccc(CNCCC(c2ccccc2)c2ccc3c(c2)OCO3)cc1 (stereo not given)	i	125*	i	i	i
CCCCN(C)CCNC(=O)C(NC(=O)C1CCC(C)CC1)C(C)C (stereo not given)	i	52*	i	i	i
CC(=O)c1cccc(NC(=O)CC2Oc3ccc(C)cc3NC2=O)c1 (stereo not given)	i	i	i	i	i
Cc1ccc(C)c(S(=O)(=O)NCC(=O)Nc2ccc3c(c2)OCO3)c1	i	i	i	i	i
Cc1ccc(S(=O)(=O)NCC2CCC(C(=O)N3CCN(C)CC3)CC2)cc1 (stereo not given)	i	i	i	i	i
O=C(Cc1ccc(Br)cc1)NC1CCN(Cc2ccccc2)CC1	i	i	i	12*	i
CCOC(=O)C1CCN(CC(O)COc2ccc(C(C)(C)C)cc2)CC1 (stereo not given)	-6*	i	i	i	i
CNCCCCOc1ccccc1-c1ccccc1	i	52*	i	i	i
Cc1cccc(NC(=S)NC2CC3CCC(C2)N3Cc2ccco2)c1C (stereo not given)	i	i	i	i	i
CCc1nc(SCC(=O)NC2CCCC2)c2oc3ccccc3c2n1	i	i	i	i	i
Cc1ccc(-n2cnn(-c3ccc([N+](=O)[O-])cc3[N+](=O)[O-])c2=O)cc1	-6*	i	i	i	i
CCCCN(C)CCNC(=O)c1c[nH]c2ccc(S(=O)(=O)N(CC)CC)cc2c1=O	i	i	i	20*	i
O=C1/C(=C/c2ccncc2)SC(=S)N1Cc1ccccc1	i	i	i	12*	i
Cc1nnc(Sc2cc(NCCCO)c([N+](=O)[O-])c3nonc23)s1	-6*	i	i	i	i
Cc1cc(C(=O)COc2cccnc2[N+](=O)[O-])c(C)n1Cc1cccs1	i	i	i	i	i
SMILES	TRPC4 block	TRPC4 agonist	TRPC6 activator	TRPC4 potent	TRPC6 inh
CCC(C(=O)O)N1C(=O)c2ccccc2C1=O (stereo not given)	i	i	i	i	i
CCCC(=O)NC(=S)Nc1ccc(S(=O)(=O)Nc2ccc(OCC)cc2)cc1	i	i	i	i	i
CC(NC(=O)c1ccc2c(c1)OCO2)C(c1cccs1)N1CCN(c2ccccc2)CC1 (stereo not given)	i	i	i	i	i
Cc1cc([N+](=O)[O-])ccc1NCc1ccco1	-6*	i	i	i	i
CCn1c2ccc(C)cc2c2nnc(NN)nc21	i	i	i	i	i
O=C(NCc1ccccc1)c1c(Cl)nc(Cl)c(Cl)c1Cl	-6*	i	i	i	i
CC(C)Cc1ccc(CN2CCCC(NC(=O)CCn3cnnn3)C2)cc1 (stereo not given)	i	104*	i	i	i
NCCNc1ccc([N+](=O)[O-])cc1	i	62*	i	i	i
CNc1cc(C)nc(N2CCOCC2)n1	i	i	i	i	i
CCOC(=O)C1=NNC(C(=O)c2ccc(Cl)cc2)C1c1ccc(OC)cc1 (stereo not given)	i	i	i	15*	i
CCCN(CCC)CCCNC(=S)Nc1ccc2nc(N3CCN(C)CC3)cc(C)c2c1	i	i	i	13*	i
CCOc1ccc(N=CNc2ccc(OCC)cc2)cc1	i	i	i	15*	i
CNC(=S)N1CCN(CCNC2=CC(=O)CC(C)(C)C2)CC1	i	i	i	i	i
COc1cc2cc[n+](Cc3ccc([N+](=O)[O-])cc3)cc2cc1OC	i	i	i	i	i
Cc1ccc(SCC(=O)NNC(=O)c2ccccc2)cc1C	i	i	i	i	i
Cc1ccc(NC(=O)CCc2nnc3ccc(N4CCC5(CC4)OCCO5)nn23)cc1F	i	i	i	i	i
COc1ccc(CN(C)CCc2ccccn2)cc1OC	i	i	i	i	i
OCC1(CCCc2ccccc2)CCN(Cc2cnc(N3CCOCC3)s2)CC1	i	46*	i	i	i
Cc1[nH]c2ccccc2c1C(=O)CN1C(=O)NC(C)(c2ccc(Cl)cc2Cl)C1=O (stereo not given)	i	i	i	20*	i
C/C(CC(=O)Nc1cccc2c1CCCC2)=N\NC=O	i	i	i	i	i
NC(=S)N/N=C/c1ncc(C(F)(F)F)cc1Cl	i	i	i	i	i
Cc1cc(Cl)ccc1Oc1ncnc2oc(-c3ccccc3)cc12	i	i	i	i	i
CCOc1cc(/C=C2\SC(=S)N(NS(=O)(=O)c3ccc(C)cc3)C2=O)ccc1O	i	i	i	i	i
CCCC1(c2ccccc2)NC(=O)N(CC(=O)c2[nH]c(C)c(C(=O)OCC)c2C)C1=O (stereo not given)	i	i	i	15*	i
CCN1CCN(C(=O)N(CC(=O)Nc2ccc(C(N)=O)cc2)S(=O)(=O)c2ccc(C)cc2)CC1	-6*	i	i	i	i
CNCc1ccccc1Sc1cccc2ccccc12	-6*	46*	i	i	i
Cc1ccc2nc(C(=O)N3CCc4c([nH]c5ccccc45)C3c3ccccn3)cn2c1 (stereo not given)	i	81*	i	i	i
COc1ccccc1N1CCN(C(=O)c2sc3nc(C)nc(N4CCN(c5ccccn5)CC4)c3c2C)CC1	-7*	i	i	i	i
